Key:
Stability = format: physicochemical; settings: for Rate constants, K (×10^4): hydrolysis in phosphate buffer (D2O), pseudo-first-order
How it was run: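 DMPC was sonicated in D2O phosphate buffer (pH 5.0–8.0) at 30% power for 5 min, 10 s on/off. To 800 μl of buffer with or without vesicles (compound:DMPC 1:5), 15 μl of a 0.337 M CDCl3 stock of test compound was added. 1H NMR ran at 25 °C, 128 scans, 2 s relaxation delay, integrating the C6H signal. Single-point runs. Pseudo-first-order rate constants; inhibition ratio is K without/with DMPC.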

[1] = test system: MDA-MB-435s (human melanoma); assay: In vitro cytotoxicity assay; format: cell-based; settings: MDA-MB-435s cells, 72 h, MTT
How it was run: (§1)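 Cells were grown in DMEM with 10% FBS and seeded at 1–2 × 10^4 per well, depending on the line. Test compound (free, or co-evaporated with DMPC 1:5 from chloroform) was added at once at 250, 50, 10, 2, 0.4 and 0.08 μM. Incubation ran 72 h at 37 °C, 5% CO2. Survival was read by MTT at OD 540 nm. Buffer-treated controls were on a separate plate. Triplicate runs; IC50 by curve fitting.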

[2] = test system: MCF-7 (human breast adenocarcinoma, estrogen-positive); assay: In vitro cytotoxicity assay; format: cell-based; settings: MCF-7 cells, 72 h, MTT
How it was run: as §1

H9C2 (rat myocardium) = assay: In vitro cytotoxicity assay; format: cell-based; settings: H9C2 normal cells, 72 h, MTT
How it was run: as §1

[3] = aqueous solutions, base catalyzed hydrolysis to 5-fluorouracil; cited from earlier work
C6 (rat glial tumor) = assay: In vitro cytotoxicity assay; format: cell-based; settings: C6 cells, 72 h, MTT
How it was run: as §1

[4] = test system: SH-SY-5Y (human neuroblastoma); assay: In vitro cytotoxicity assay; format: cell-based; settings: SH-SY-5Y cells, 72 h, MTT
How it was run: as §1

| Rate constants, K (×10^4) (Stability; pH 5.0, 25 °C) | Rate constants, K (×10^4) (Stability; pH 6.0, 25 °C) | Rate constants, K (×10^4) (Stability; pH 7.0, 25 °C) | Rate constants, K (×10^4) (Stability; pH 8.0, 25 °C) | Inhibition ratio, K1/K3 (Stability; pH 8.0, K of 1 alone over K of 1 with DMPC (3)) | Time practically kept unharmed (Stability; phosphate buffer pH 5, without DMPC) | Time degradation completely prevented (Stability; with 2 (DMPC, 1:5), phosphate buffer, at decreasing pH) | SMILES | IC50, concentration providing 50% cell killing effect [1] | IC50, concentration providing 50% cell killing effect [2] | IC50, concentration providing 50% cell killing effect (H9C2 (rat myocardium)) | pH of highest stability [3] | IC50, concentration providing 50% cell killing effect (C6 (rat glial tumor)) | IC50, concentration providing 50% cell killing effect [4] |
| --- | --- | --- | --- | --- | --- | --- | --- | --- | --- | --- | --- | --- | --- |
| 0 ×10^4 | 0.17 ×10^4 | 0.54 ×10^4 | 0.70 ×10^4 | over 7 | more than 14 h | ≥ 2 days | CCCCCCNC(=O)n1cc(F)c(=O)[nH]c1=O [compound 1, 1-hexylcarbamoyl-5-fluorouracil] | no activity in vitro | no activity in vitro | not cardiotoxic | ~4 | – | – |
| – | – | – | – | – | – | – | CCCCCCCCCCCCCC(=O)OC[C@H](COP(=O)([O-])OCC[N+](C)(C)C)OC(=O)CCCCCCCCCCCCC [compound 2, 1,2-dimyristoyl-sn-glycero-3-phosphocholine] | – | – | – | – | no cytotoxic effect | no cytotoxic effect |

— paper PMC5598257 (Toxicology Reports, 2015)
